Compound activity deposited in PubChem BioAssay by The Scripps Research Institute Molecular Screening Center.
A selection: hits, their analogues and other compounds. The true share with any hit is near 2.5%.
TCR-CD3 inh: inhibitors of human TCR-CD3 interaction; TAMRA-labeled TCR probe fluorescence, biochemical; inhibition, % at 9.4 µM; 0.37% of 360,000 active; in the data active = inhibition above about 19%;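 also: recombinant mutant TCR 2C K166C tagged with TAMRA read by polarization; 0% = receptor in buffer alone and 100% = receptor with positive control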
ABHD4 inh: ABHD4 (mouse) inhibition, primary FP screen; Q8VD66; purified mABHD4, FP-Rh probe fluorescence polarization; inhibition, % at 8.92 µM; 0.54% of 370,000 active; AID 720543;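 active = inhibition exceeding the mean over every tested compound plus 3 SD, cut at about 30% in these data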;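 also: 0% = plate median of compound wells and 100% = S159A mutant with DMSO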
Target sequence (Q8VD66 whole entry, looked up): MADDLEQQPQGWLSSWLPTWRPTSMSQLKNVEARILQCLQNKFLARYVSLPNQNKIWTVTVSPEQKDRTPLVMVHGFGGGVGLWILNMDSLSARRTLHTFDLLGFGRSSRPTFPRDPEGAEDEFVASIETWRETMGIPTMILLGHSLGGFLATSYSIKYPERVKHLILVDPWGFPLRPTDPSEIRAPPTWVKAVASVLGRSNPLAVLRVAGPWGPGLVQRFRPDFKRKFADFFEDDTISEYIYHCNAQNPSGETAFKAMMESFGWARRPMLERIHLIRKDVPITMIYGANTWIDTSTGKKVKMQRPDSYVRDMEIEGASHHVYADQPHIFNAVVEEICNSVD
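Material: mouse ABHD4 enzyme, wild type; Benchmarks: S159A mutant high control, sample median low control; Buffer or medium: HEPES pH 7.0, NaCl, Pluronic buffer; Signal: fluorescence polarization; Read-out: percent inhibition of probe binding, normalized to plate controls; Timing: pre-incubation 45 min, probe exposure 60 min, at 25 °C; Dosing: 8.92 µM, single dose.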
PRMT1 inh: inhibitors of human PRMT1; 1.3% of 370,000 active; inhibition, % at 2.79 µM; recombinant PRMT1, activity-based probe fluorescence polarization; AID 652257;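 active = inhibition above about 21% made by adding two undisclosed values, limit read from the data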
SIAE inh: inhibitors of human sialic acid acetylesterase SIAE; Q9HAT2; SIAE FP-Rh probe binding, fluorescence polarization; AID 1053197; inhibition, % at 9.66 µM; 0.69% of 370,000 active;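 active = inhibition above a cutoff: mean of compounds within the control limits plus 3 SD of those, cut at about 17% in these data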;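 also: 0% = plate median of compound wells and 100% = probe without SIAE protein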
HTRA1 inh: inhibitors of human serine peptidase HTRA1. Q92743. inhibition, % at 5.96 µM. 0.5% of 340,000 active. recombinant HTRA1, FP-rhodamine activity-based probe, fluorescence polarization; in the data active = inhibition above about 36%;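 also: 0% = enzyme with DMSO and 100% = wells lacking enzyme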
HTRA1 conf: confirmation of human HTRA1 inhibitors; inhibition, % at 5.96 µM; 66% of 1,600 active; recombinant HTRA1, FP-rhodamine activity-based probe, fluorescence polarization; shares compounds with HTRA1 inh;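 active = mean inhibition over three repeats above a set limit taken from the earlier primary screen, cut at about 37% in these data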;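 also: 0% = HTRA1 with DMSO and 100% = wells lacking HTRA1; inhibitors block probe binding so polarization drops and inhibition rises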
* = called active by the depositor; x = no result given.

SMILES	TCR-CD3 inh	ABHD4 inh	PRMT1 inh	SIAE inh	HTRA1 inh	HTRA1 conf
Oc1c(C(c2ccc(Cl)cc2)N2CCCC2)cc(Cl)c2cccnc12 (stereo unspecified)	2.8	10.0	-4.8	8.8	41.4*	60.2*
CCOc1cc(CNc2ccc(N3CCCCC3)cc2)cc(Br)c1OCC(=O)NC(C)(C)C	3.3	28.3	8.4	16.8	45.2*	3.0
Cc1cc(C)c2c(c1)NC(C(=O)O)C1CC=CC21 (stereo unspecified)	28.6*	55.7*	31.8*	20.5*	73.8*	70.1*
Cc1ccccc1-c1ccc(Nc2ccc(N3CCOCC3)cc2)nn1	x	x	x	x	45.4*	53.6*
CN1CCN(C(c2ccc(Cl)cc2)c2cc(Cl)c3cccnc3c2O)CC1 (stereo unspecified)	-9.4	-0.6	-2.7	-4.0	43.4*	86.8*
O=[N+]([O-])c1cc(F)c2cccnc2c1O	0.6	16.1	3.1	9.4	54.8*	48.4*
CCCCCCCCC/C(=N\O)c1ccccn1	1.7	-5.1	-1.0	-6.3	66.4*	66.0*
COc1ccc(-c2nc(-c3ccccc3)c(-c3cc([N+](=O)[O-])ccc3C)[nH]2)cc1OC	5.7	3.9	-2.7	2.9	-0.4	x
CCN(CC)CCn1c2ccccc2c(=O)c2c(O)ccc(O)c21	16.5	32.9*	7.0	12.4	54.6*	48.4*
NC(=Nc1nc(-c2ccccn2)cc2ccccc12)c1ccccn1	-2.9	6.8	-0.5	-1.2	68.7*	78.0*
Cc1cc(NC(c2ccc(Cl)cc2)c2ccc3cccnc3c2O)no1 (stereo unspecified)	-5.1	17.2	-2.3	11.9	48.5*	50.7*
CCOC(=O)N1CCN(S(=O)(=O)c2ccc(C(=O)NNc3nc4ccc(Cl)cc4s3)cc2)CC1	x	x	x	x	51.0*	77.6*
CCCCC(=O)NC(c1ccccc1)c1ccc2cccnc2c1O (stereo unspecified)	-6.9	5.0	-2.6	14.4	38.7*	57.4*
COc1ccccc1N1CCN(S(=O)(=O)c2ccc3nc(-c4ccccc4)[nH]c3c2)CC1	-3.9	-74.0	1.4	-76.7	-65.6	x
CCCOc1ccc(-c2cc(C(C)=O)c3n(c2=O)CCC3)cc1	x	-3.9	-3.8	0.4	x	x
COc1ccc(-c2cc(-c3ccco3)[nH]c(=O)c2C#N)cc1	5.6	13.0	6.1	1.5	10.0	x
CCc1cccc2c(C(C)c3ccccc3O)c[nH]c12 (stereo unspecified)	x	-9.6	0.2	6.1	x	x
CC/C=C/C(=O)N1CC2(CC(c3cccc(NC(=O)CCCCC)c3)=NO2)C[C@H]1C(N)=O (stereo partly specified)	-7.4	-12.0	5.6	-4.1	-5.5	x
O=C(O)c1ccccc1NC(c1ccccc1)c1ccc2cccnc2c1O (stereo unspecified)	2.6	19.8	13.2	2.9	49.0*	67.5*
CCOC(=O)Cc1nc(N2CCN(CCO)CC2)c2c(C)c(C(=O)OCC)sc2n1	x	0.1	4.4	1.3	x	x
COc1cc(/C=N/NC(=O)c2cc3ccccc3cc2O)ccc1OCCN1CCCCC1	1.0	28.6	-2.5	10.8	48.2*	25.4
CN(C)c1ccc(N/C=C/C(=O)c2ccc(F)cc2)cc1	x	x	x	x	53.0*	2.3
O=C1C=C(N2CCN(c3ccccn3)CC2)C(=O)c2c(O)ccc(O)c21	0.9	13.2	2.1	5.7	38.0*	49.5*
CCCCC(=O)NC(c1ccccc1Cl)c1ccc2cccnc2c1O (stereo unspecified)	-4.0	9.9	-2.6	10.2	56.7*	51.9*
COc1ccc(-c2c[n+]3c4n2CCCCC4=C(c2ccc(Br)cc2)C3)cc1	-9.0	1.9	1.4	-0.1	52.4*	20.5
SMILES	TCR-CD3 inh	ABHD4 inh	PRMT1 inh	SIAE inh	HTRA1 inh	HTRA1 conf
Cn1c(=O)c2c(-c3ccccc3)n(-c3cccc(O)c3)cc2n(C)c1=O	-4.2	19.7	16.4	5.5	x	x
Cc1ccc(/C=C2\SC(=S)N(/N=C/c3cc([N+](=O)[O-])ccc3O)C2=O)o1	x	x	x	x	48.8*	38.5*
O=[N+]([O-])c1ccc(NCCCO)c(S(=O)(=O)N2CCOCC2)c1	4.3	0.7	-0.1	-0.2	3.4	x
C#CCC1c2ccccc2CCN1CC=C (stereo unspecified)	8.7	-2.1	-0.4	6.6	x	x
Cc1ccc(N2C(=O)C3C(C2=O)N2CCCN2C3c2ccccc2)cc1C (stereo unspecified)	-0.4	2.1	1.0	9.4	0.0	x
CCCCC(=O)NC(=S)NNC(=O)c1ccc(OC)cc1	10.3	6.8	7.7	-0.5	2.7	x
CCN1C(=O)CC(N2CCC(C(=O)OC)CC2)C1=O (stereo unspecified)	3.5	2.4	-2.0	-0.4	6.0	x
Cc1ccn2c(Nc3ccc4c(c3)OCO4)c(-c3ccccn3)nc2c1	7.4	21.5	15.2	25.1*	64.0*	74.6*
O=c1oc2ccccc2cc1-c1nc2ccccc2o1	-6.6	3.7	-1.8	-6.2	-7.0	x
CC(C)N1CCc2c(sc(N)c2C#N)C1	6.3	-2.6	2.5	-1.7	1.9	x
C#CCN(Cc1ccco1)C(=O)c1nnc2c3ccccc3n(S(=O)(=O)c3ccccc3)c2n1	-1.9	-3.3	-1.5	-12.2	x	x
Oc1ccc2ccccc2c1/C=N/Nc1nnc(-c2ncc[nH]2)c2ccccc12	7.3	23.3	-2.8	16.0	38.4*	100.2*
CC(C)(C)NC(=O)C(c1cccnc1)N(C(=O)c1cccs1)c1ccc(C(C)(C)C)cc1 (stereo unspecified)	x	-3.4	4.0	-0.9	x	x
Nc1ccc(Nc2ccccc2N)cc1	1.3	24.0	0.3	8.8	63.9*	82.6*
Cc1[nH]nc2c1C(c1ccc(Br)cc1)N(c1ccccc1)C2=O (stereo unspecified)	-0.4	-10.1	3.4	-5.9	x	x
COc1ccccc1-c1cccc2c3c([nH]c12)[C@@H]1C[C@H]2[C@@H](C(=O)N1CC3)[C@H](C)ON2C	4.1	2.6	-0.6	-1.8	x	x
O=C(CSc1nnc(CNc2ccc(Cl)cc2)o1)Nc1nc2c(s1)CCCC2	-1.8	25.9	3.0	5.0	38.5*	5.3
CCC1(C)Cc2c(C#N)c(N)n(-c3ccccc3)c(=S)c2CO1 (stereo unspecified)	3.6	-0.9	-0.3	1.2	-3.0	x
Cc1ccccc1-n1c(SCc2c(C)noc2C)nnc1-c1ccncc1	0.2	-3.0	-3.4	9.2	3.9	x
CC1(C)CC(=O)C2=C(C1)N=C1c3ccccc3C(=O)C1C2c1ccc(Cl)cc1 (stereo unspecified)	-1.2	6.2	4.5	13.4	51.8*	50.7*
C[C@@H]1[C@@H](O)C[C@@]2(C[C@H](O)c3cc(Cl)cc(Cl)c3O2)O[C@H]1c1ccccc1Cl	x	-34.9	-4.2	-11.3	x	x
O=c1nc(/C=C/c2ccc(O)c(O)c2)oc2ccccc12	x	x	x	x	72.2*	76.0*
